A selection: hits, their analogues and other compounds. The true share with any hit is near 1.9%.
PG9 Ab binder: binds the HIV-1 gp120 antibody PG9 | TR-FRET gp120-PG9 antibody binding | inhibition, % at 6.7 µM | hit rate 0.43% among 360,000; in the data active = inhibition above about 8.5%
UCH37 inh: human UCH37 deubiquitinating enzyme inhibition. Q9Y5K5. purified proteasome/UCH37, Ub-AMC cleavage fluorescence. inhibition, % (concentration not given with the values). hit rate 0.33% among 330,000. AID 588478;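 active = mean inhibition over replicate wells above about 20%, limit read from the data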;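 note: 0% = compound-free wells with enzyme and 100% = wells lacking proteasome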
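Test system – human UCH37 enzyme supplied as purified proteasome complex · Incubation – 30 min preincubation with enzyme, 25 min cleavage at room temperature · Detection – AMC fluorescence from Ub-AMC cleavage, excitation 355 nm, emission 460 nm · Benchmarks – no-proteasome wells (full inhibition) and compound-free wells (no inhibition)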
CR mimetic SO: lowers age-related superoxide in aged yeast cells | S. cerevisiae aged cells, superoxide DHE fluorescence; hits give low values | superoxide response (% of plate mean), % at 10 µM | hit rate 0.18% among 330,000 | AID 2690;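 active = superoxide response under a set limit, about three screen SD below normal, cut at about 65% in these data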;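 note: yeast aged for seven days with compound at 30 °C before DHE staining; 100% = average MFI of all compound-treated wells on the plate with controls excluded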
MIN6 prolif: inducers of beta-cell replication in MIN6 cells | AID 2380 | MIN6 cells proliferation, ATPlite luminescence, 48 h; cells starved in 0.2% serum; 100% = growth in 10% serum | proliferation, % at 10 µM | hit rate 0.29% among 330,000;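 active = compounds whose signal lies at least 3.5 SD above the mean of all wells on their plate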;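 note: 0% = DMSO-treated cells in low-serum medium and 100% = 10% serum control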
Rce1 inh: blocks yeast Ras-converting enzyme; yeast membranes, quenched prenylated peptide cleavage fluorescence; AID 2563; calls only; hit rate 0.27% among 290,000; Q03530;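 active = fall in fluorescence gain of 50% or more versus controls, with final raw signal at or below 3038400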;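 note: plate controls were neutral control wells for no effect and wells lacking membranes for full effect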
NR1D1 modulator: modulates human Rev-erb alpha binding to DNA; Rev-erbα–FITC-DNA binding, fluorescence polarization, 90 min; activity, % at 10 µM; hit rate 0.79% among 370,000; AID 1259318;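 active = activity above about 14%, limit read from the data; passing the limit was not always enough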;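 note: 0% = DMSO wells with 35 nM protein and 100% = DMSO wells with 750 nM protein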
Target sequence (P20393 whole entry, looked up): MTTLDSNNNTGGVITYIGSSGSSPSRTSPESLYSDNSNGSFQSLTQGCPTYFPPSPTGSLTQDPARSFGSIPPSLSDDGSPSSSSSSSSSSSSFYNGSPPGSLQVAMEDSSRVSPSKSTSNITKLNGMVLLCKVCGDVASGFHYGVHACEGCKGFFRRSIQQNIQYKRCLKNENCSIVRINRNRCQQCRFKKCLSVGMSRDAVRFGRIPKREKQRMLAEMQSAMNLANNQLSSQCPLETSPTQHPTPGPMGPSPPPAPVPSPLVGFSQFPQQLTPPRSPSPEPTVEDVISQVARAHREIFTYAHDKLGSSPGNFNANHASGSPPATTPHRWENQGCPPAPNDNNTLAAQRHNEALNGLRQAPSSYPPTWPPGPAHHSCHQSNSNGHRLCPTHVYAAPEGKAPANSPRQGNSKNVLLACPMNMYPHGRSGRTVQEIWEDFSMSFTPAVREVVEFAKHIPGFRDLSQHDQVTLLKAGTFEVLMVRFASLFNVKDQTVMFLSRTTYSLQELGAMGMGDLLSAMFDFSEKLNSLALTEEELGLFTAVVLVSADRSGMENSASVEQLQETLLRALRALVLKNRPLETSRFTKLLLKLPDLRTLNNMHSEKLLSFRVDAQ
PG9 binder conf: PG9 antibody binding, confirmed; shares compounds with PG9 Ab binder; TR-FRET PG9 antibody binding, biochemical; inhibition, % at 6.7 µM; hit rate 90% among 1,500; AID 651571; in the data active = inhibition above about 9%
PGV04 counter: counter-screen for PG9 binders: binding control antibody PGV04; shares compounds with PG9 Ab binder; TR-FRET PGV04 antibody-gp120 binding, biochemical; inhibition, % at 6.7 µM; hit rate 95% among 1,500; AID 651604; in the data active = inhibition above about 9.5%
PG9 bind DR: small molecules binding HIV-1 gp120 antibody PG9. shares compounds with PG9 Ab binder. TR-FRET PG9 antibody-gp120 binding inhibition. IC50, µM. 95 tested, under 10 active. AID 651848; in the data active = IC50 below about 10 µM
PGV04 binding DR: counter-screen for PG9 binders: binding to control antibody PGV04 | shares compounds with PG9 Ab binder | TR-FRET binding to control antibody PGV04 | IC50, µM | hit rate 20% among 95 | AID 651937
PG126 binding DR: PG126 binding, dose response counter-screen. TR-FRET binding to antibody PG126, counterscreen. IC50, µM. hit rate 20% among 95. shares compounds with PG9 Ab binder
Rev-erbA confirm: confirmation of modulators of human Rev-erb alpha DNA binding. shares compounds with NR1D1 modulator. Rev-erb alpha FITC-DNA binding, fluorescence polarization, 90 min. activation, % at 25 µM. hit rate 61% among 3,000;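 active = activation at or above a set limit, or at least 3 SD above the negative control mean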;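 note: 0% = 35 nM protein with DMSO and 100% = 750 nM protein high control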
RORg DNA counter: RORgamma DNA-binding activity, dose-response counter-screen; shares compounds with NR1D1 modulator; purified RORgamma protein-FITC-DNA binding, fluorescence polarization; IC50, µM; hit rate 8% among 910; AID 1259320;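 active = Compounds whose fitted half-maximal concentration for disrupting protein-DNA binding is below 10 micromolar; the record names Rev-erb in its text, so the target is in doubt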
* = called active by the depositor. Cut-off read from the data, not from the text of the source, unless noted: active = IC50 below about 9 µM; inactive = the rest.

COc1ccc(N2CCN(C(=O)c3ccc(Cl)c(S(=O)(=O)N4CCCC4)c3)CC2)cc1 was read as PG9 Ab binder -1, UCH37 inh -1, CR mimetic SO 112, MIN6 prolif -1, Rce1 inh inactive and NR1D1 modulator -4.
Cc1ccc(C)c(OCC(=O)NN=Cc2cccn2C)c1 was read as UCH37 inh 7.
For COc1ccc(CCn2c(S)nc3ccccc3c2=O)cc1 the results were PG9 Ab binder 24*, UCH37 inh 0, CR mimetic SO 104, MIN6 prolif -1, Rce1 inh inactive, NR1D1 modulator 37*, PG9 binder conf 42*, PGV04 counter 50* and Rev-erbA confirm 8.
Cc1ccc(-c2cc(C(=O)NN=Cc3cccnc3)n[nH]2)o1 was read as UCH37 inh 3.
For O=C(NN=Cc1ccccn1)c1ccc([N+](=O)[O-])cc1Cl the results were UCH37 inh 2.
CC(=O)c1cccc(NC(=O)c2cc(-c3cccs3)on2)c1 was read as PG9 Ab binder 24*, UCH37 inh 4, CR mimetic SO 94, MIN6 prolif -3, Rce1 inh inactive, NR1D1 modulator 33*, PG9 binder conf 29*, PGV04 counter 47* and Rev-erbA confirm 11.
For CCc1cc2cccc(C)c2nc1SCC(=O)Nc1cc(C)on1 the results were PG9 Ab binder 4, UCH37 inh 1, CR mimetic SO 95, MIN6 prolif -3, Rce1 inh inactive and NR1D1 modulator 9.
For NS(=O)(=O)c1ccc(CCNC(=O)CCCCCn2c(=S)[nH]c3ccc(Br)cc3c2=O)cc1 the results were PG9 Ab binder 30*, UCH37 inh 5, CR mimetic SO 116, MIN6 prolif -1, Rce1 inh inactive, NR1D1 modulator 41*, PG9 binder conf 28*, PGV04 counter 26*, PG9 bind DR inactive, PGV04 binding DR inactive, PG126 binding DR inactive and Rev-erbA confirm 16.
CCOC(=O)c1cc2sccc2n1CC(=O)Nc1ccc(OC)c(OC)c1 was read as PG9 Ab binder 0, UCH37 inh 2, CR mimetic SO 88, MIN6 prolif 1, Rce1 inh inactive and NR1D1 modulator 3.
`COc1ccccc1NN=Cc1ccc2c(c1)OCO2` gave UCH37 inh 1.
Screening Cc1nc2ccccc2n1N=Cc1ccc([N+](=O)[O-])o1 returned UCH37 inh 10.
O=C1NC2(CCCCC2)C(=O)N1c1ccccc1 was read as PG9 Ab binder 1, UCH37 inh 1, CR mimetic SO 97, MIN6 prolif 0, Rce1 inh inactive and NR1D1 modulator -6.
COc1ccccc1N1C(=O)C2C(C(=O)c3ccccc3)=NN(c3ccc(Br)cc3)C2C1=O (stereo not given) was read as PG9 Ab binder 13*, UCH37 inh -129, CR mimetic SO 104, MIN6 prolif -4, Rce1 inh inactive, NR1D1 modulator 66*, PG9 binder conf 17*, PGV04 counter 28* and Rev-erbA confirm 21*.
`CCC1CCCC1=NNC(=O)c1ccc(Cl)cc1` (stereo not given) gave UCH37 inh 0.
O=C(CN1CCCCC1)Nc1c2c(nc3ccccc13)N(c1ccccc1)CC2 was read as PG9 Ab binder 48*, UCH37 inh -125, CR mimetic SO 112, MIN6 prolif -5, Rce1 inh inactive, NR1D1 modulator 109*, PG9 binder conf 72*, PGV04 counter 79*, Rev-erbA confirm 75* and RORg DNA counter >40.
`COc1ccc(S(=O)(=O)N2CCN(c3ncccn3)CC2)cc1` gave PG9 Ab binder 1, UCH37 inh 1, CR mimetic SO 86, MIN6 prolif 0 and NR1D1 modulator 1.
For Nc1nc(-c2ccccc2)c(N=Nc2cccc3ccccc23)s1 the results were PG9 Ab binder 0, UCH37 inh 8, CR mimetic SO 100, MIN6 prolif -6, Rce1 inh inactive and NR1D1 modulator 0.
`CCc1ccccc1N(C)S(=O)(=O)c1ccc2[nH]cc(C(=O)N3CCc4ccccc43)c(=O)c2c1` gave PG9 Ab binder 0, UCH37 inh 2, CR mimetic SO 100, MIN6 prolif -2, Rce1 inh inactive, NR1D1 modulator 45* and Rev-erbA confirm 27*.
Cc1ccc(-n2[nH]c(C)c(C=NNC(=O)c3ccc(O)cc3O)c2=O)cc1 was read as UCH37 inh -124.
Cc1ccc(OCC(=O)Nc2ccc(S(=O)(=O)Nc3ccccn3)cc2)cc1C was read as PG9 Ab binder 50*, UCH37 inh -11, CR mimetic SO 94, MIN6 prolif -1, Rce1 inh inactive, NR1D1 modulator 29*, PG9 binder conf 41*, PGV04 counter 45* and Rev-erbA confirm 22*.
O=C(NN=Cc1ccc2c(c1)OCO2)c1ccc2c(c1)OCO2 was read as UCH37 inh -80.
Screening CCOC(=O)CSc1nc(N)c(C#N)c(-c2ccc(OC)cc2)c1C#N returned PG9 Ab binder 63*, UCH37 inh -7, CR mimetic SO 84, MIN6 prolif -2, Rce1 inh inactive, NR1D1 modulator 76*, PG9 binder conf 68*, PGV04 counter 23*, PG9 bind DR 7.6*, PGV04 binding DR 6.1*, PG126 binding DR 7* and Rev-erbA confirm 55*.
For Cc1cc(C)c(C#N)c(SCCS(=O)(=O)Cc2ccc(Cl)cc2)n1 the results were PG9 Ab binder 11*, UCH37 inh 5, CR mimetic SO 92, MIN6 prolif -7, Rce1 inh inactive, NR1D1 modulator 36*, PG9 binder conf 22*, PGV04 counter 31* and Rev-erbA confirm 18*.
`CCOc1ccc(OCCSc2nc3ccccc3c(=O)[nH]2)cc1` gave PG9 Ab binder 39*, UCH37 inh -1, CR mimetic SO 94, MIN6 prolif -1, Rce1 inh inactive, NR1D1 modulator 26*, PG9 binder conf 37*, PGV04 counter 52* and Rev-erbA confirm 11.
Screening CNC(=S)NN=Cc1c(C)cccc1Cl returned UCH37 inh 1.

Assay outcomes (PubChem)
